Data reported in the M2OR odorant receptor database.
Where a chain is given by its changes, count along the chain named.

Tests used:
Settings in all cases: stereoisomer not certain
OR6C65 (Homo sapiens) = molecular target: T1, OR6C65 (Homo sapiens) (UniProt A6NJZ3)
T1 sequence (whole entry): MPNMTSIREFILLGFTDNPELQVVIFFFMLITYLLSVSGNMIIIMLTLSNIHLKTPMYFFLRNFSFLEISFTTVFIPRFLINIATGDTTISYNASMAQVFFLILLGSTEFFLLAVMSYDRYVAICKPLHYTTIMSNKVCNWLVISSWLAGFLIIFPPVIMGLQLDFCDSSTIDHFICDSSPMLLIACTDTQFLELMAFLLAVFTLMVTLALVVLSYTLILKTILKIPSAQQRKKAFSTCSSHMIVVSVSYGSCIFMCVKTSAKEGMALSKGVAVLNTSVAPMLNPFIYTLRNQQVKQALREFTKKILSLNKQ
Procedure, shortened: (§1)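 Each receptor–molecule pair is labelled responsive or non-responsive (inactive) according to whether the original authors judged the measured signal statistically different from baseline. The data were taken from the main text and supplementary material of published papers and checked for typos and inconsistencies. Assay methods differed by source, with transient luciferase assays in mammalian cell lines being common.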

OR6C68 (Homo sapiens) = molecular target: T2, OR6C68 (Homo sapiens) (UniProt A6NDL8)
T2 sequence (whole entry): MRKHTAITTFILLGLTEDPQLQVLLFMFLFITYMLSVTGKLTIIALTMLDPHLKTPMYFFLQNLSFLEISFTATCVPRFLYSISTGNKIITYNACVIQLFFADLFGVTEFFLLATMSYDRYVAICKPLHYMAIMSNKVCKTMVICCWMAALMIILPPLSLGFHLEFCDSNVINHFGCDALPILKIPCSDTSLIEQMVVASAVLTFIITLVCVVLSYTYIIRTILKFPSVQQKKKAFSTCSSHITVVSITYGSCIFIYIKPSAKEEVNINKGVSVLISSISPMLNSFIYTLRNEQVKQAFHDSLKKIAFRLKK
Procedure, shortened: as §1

OR6C70 (Homo sapiens) = molecular target: T3, OR6C70 (Homo sapiens) (UniProt A6NIJ9)
T3 sequence (whole entry): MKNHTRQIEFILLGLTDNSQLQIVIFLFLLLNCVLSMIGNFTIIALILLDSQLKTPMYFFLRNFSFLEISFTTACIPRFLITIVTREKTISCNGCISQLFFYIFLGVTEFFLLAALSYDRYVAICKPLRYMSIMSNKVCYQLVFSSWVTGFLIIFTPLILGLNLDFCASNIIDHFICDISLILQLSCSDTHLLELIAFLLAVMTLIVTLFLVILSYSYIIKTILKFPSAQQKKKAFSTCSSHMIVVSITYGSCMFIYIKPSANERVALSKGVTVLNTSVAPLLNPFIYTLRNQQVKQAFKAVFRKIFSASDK
Procedure, shortened: as §1

OR6C74 (Homo sapiens) = molecular target: T4, OR6C74 (Homo sapiens) (UniProt A6NCV1)
T4 sequence (whole entry): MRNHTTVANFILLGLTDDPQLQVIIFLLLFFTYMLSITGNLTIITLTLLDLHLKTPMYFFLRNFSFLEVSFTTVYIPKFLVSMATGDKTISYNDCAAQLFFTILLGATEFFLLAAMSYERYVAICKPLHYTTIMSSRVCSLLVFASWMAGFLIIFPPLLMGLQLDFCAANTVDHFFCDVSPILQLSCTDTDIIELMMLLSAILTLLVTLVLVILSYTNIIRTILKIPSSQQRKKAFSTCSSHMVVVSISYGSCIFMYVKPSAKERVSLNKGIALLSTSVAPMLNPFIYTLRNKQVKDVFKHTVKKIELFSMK
Procedure, shortened: as §1

OR6C75 (Homo sapiens) = molecular target: T5, OR6C75 (Homo sapiens) (UniProt A6NL08)
T5 sequence (whole entry): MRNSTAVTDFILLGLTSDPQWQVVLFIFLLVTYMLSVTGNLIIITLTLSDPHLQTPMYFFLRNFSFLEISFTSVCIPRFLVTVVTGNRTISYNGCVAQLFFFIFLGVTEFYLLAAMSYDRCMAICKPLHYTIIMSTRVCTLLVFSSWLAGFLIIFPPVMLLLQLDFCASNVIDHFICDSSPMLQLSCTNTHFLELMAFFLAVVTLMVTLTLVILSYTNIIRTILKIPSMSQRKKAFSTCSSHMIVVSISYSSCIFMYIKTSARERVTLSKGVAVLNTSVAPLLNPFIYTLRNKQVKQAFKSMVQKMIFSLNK
Procedure, shortened: as §1

OR6C76 (Homo sapiens) = molecular target: T6, OR6C76 (Homo sapiens) (UniProt A6NM76)
T6 sequence (whole entry): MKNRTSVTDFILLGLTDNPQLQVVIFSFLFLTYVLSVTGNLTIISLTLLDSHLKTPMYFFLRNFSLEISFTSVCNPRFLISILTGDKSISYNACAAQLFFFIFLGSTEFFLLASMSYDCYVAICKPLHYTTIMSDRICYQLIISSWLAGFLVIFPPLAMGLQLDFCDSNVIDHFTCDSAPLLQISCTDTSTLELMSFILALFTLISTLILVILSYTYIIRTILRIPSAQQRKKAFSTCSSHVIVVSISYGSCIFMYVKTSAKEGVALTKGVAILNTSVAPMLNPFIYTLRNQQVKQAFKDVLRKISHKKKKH
Procedure, shortened: as §1

OR6F1 (Homo sapiens) = molecular target: T7, OR6F1 (Homo sapiens) (UniProt Q8NGZ6)
T7 sequence (whole entry): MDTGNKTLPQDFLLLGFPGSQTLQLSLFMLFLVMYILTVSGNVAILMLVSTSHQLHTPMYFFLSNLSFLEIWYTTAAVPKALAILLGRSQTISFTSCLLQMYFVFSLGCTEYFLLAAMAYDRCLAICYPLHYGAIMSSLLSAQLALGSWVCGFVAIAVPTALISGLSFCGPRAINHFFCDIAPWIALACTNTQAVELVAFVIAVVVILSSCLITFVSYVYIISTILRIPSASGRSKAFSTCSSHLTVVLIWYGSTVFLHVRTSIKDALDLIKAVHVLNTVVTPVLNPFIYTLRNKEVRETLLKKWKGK
Procedure, shortened: as §1

OR6J1 (Homo sapiens) [1] = molecular target: T8, OR6J1 (Homo sapiens) (UniProt Q8NGC5)
T8 sequence (whole entry): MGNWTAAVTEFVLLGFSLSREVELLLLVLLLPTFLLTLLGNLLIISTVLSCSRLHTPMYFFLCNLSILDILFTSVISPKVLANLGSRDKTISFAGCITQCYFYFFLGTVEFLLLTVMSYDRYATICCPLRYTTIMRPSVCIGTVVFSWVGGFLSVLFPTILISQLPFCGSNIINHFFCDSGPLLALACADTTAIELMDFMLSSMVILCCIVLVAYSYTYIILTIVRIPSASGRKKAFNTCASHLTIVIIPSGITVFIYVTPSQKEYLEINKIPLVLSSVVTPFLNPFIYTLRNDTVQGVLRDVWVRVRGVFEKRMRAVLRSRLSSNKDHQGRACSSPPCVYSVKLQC
Procedure, shortened: as §1

OR6K2 (Homo sapiens) = molecular target: T9, OR6K2 (Homo sapiens) (UniProt Q8NGY2)
T9 sequence (whole entry): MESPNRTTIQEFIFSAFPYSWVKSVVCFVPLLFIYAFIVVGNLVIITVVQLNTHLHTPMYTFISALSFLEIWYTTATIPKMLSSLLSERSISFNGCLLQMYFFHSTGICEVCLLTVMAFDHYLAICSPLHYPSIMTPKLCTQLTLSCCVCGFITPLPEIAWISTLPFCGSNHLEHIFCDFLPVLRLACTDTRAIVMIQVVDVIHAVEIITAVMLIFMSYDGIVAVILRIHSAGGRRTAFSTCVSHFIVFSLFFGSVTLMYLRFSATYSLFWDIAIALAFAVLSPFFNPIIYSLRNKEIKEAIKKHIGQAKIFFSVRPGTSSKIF
Procedure, shortened: as §1

OR6J1 (Homo sapiens) [2] = molecular target: T10, OR6J1 (Homo sapiens) (UniProt Q8NGC5); remark: listed apart in the source
T10 sequence (whole entry): T8 sequence (whole entry) with P250S
Procedure, shortened: as §1

Measured: odorant receptor agonist call;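 note: active if original authors judged signal statistically different from baseline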

CCCCCC(=O)C(C)C(C)=O (stereo not given)
inactive: OR6C65 (Homo sapiens) | OR6C68 (Homo sapiens) | OR6C70 (Homo sapiens) | OR6C74 (Homo sapiens) | OR6C75 (Homo sapiens) | OR6C76 (Homo sapiens) | OR6F1 (Homo sapiens) | OR6J1 (Homo sapiens) [1] | OR6K2 (Homo sapiens)

CCCC(S)CCOC(C)=O (stereo not given)
inactive: OR6C65 (Homo sapiens) | OR6C68 (Homo sapiens) | OR6C70 (Homo sapiens) | OR6C74 (Homo sapiens) | OR6C75 (Homo sapiens) | OR6C76 (Homo sapiens) | OR6F1 (Homo sapiens) | OR6J1 (Homo sapiens) [2] | OR6K2 (Homo sapiens)

CC(=O)c1c(C)c([N+](=O)[O-])c(C(C)(C)C)c([N+](=O)[O-])c1C
inactive: OR6C65 (Homo sapiens) | OR6C68 (Homo sapiens) | OR6C70 (Homo sapiens) | OR6C74 (Homo sapiens) | OR6C75 (Homo sapiens) | OR6C76 (Homo sapiens) | OR6F1 (Homo sapiens) | OR6J1 (Homo sapiens) [1] | OR6K2 (Homo sapiens)

CCCCC(S)C(C)CO (stereo not given)
inactive: OR6C65 (Homo sapiens) | OR6C68 (Homo sapiens) | OR6C70 (Homo sapiens) | OR6C74 (Homo sapiens) | OR6C75 (Homo sapiens) | OR6C76 (Homo sapiens) | OR6F1 (Homo sapiens) | OR6J1 (Homo sapiens) [1] | OR6K2 (Homo sapiens)

CC1=C(O)C(=O)C(C)O1 (stereo not given)
inactive: OR6C65 (Homo sapiens) | OR6C68 (Homo sapiens) | OR6C70 (Homo sapiens) | OR6C74 (Homo sapiens) | OR6C75 (Homo sapiens) | OR6C76 (Homo sapiens) | OR6F1 (Homo sapiens) | OR6J1 (Homo sapiens) [2] | OR6K2 (Homo sapiens)

CC(CO)CS (stereo not given)
inactive: OR6C65 (Homo sapiens) | OR6C68 (Homo sapiens) | OR6C70 (Homo sapiens) | OR6C74 (Homo sapiens) | OR6C75 (Homo sapiens) | OR6C76 (Homo sapiens) | OR6F1 (Homo sapiens) | OR6J1 (Homo sapiens) [1] | OR6K2 (Homo sapiens)

CC1=C(O)C(=O)OC1C (stereo not given)
inactive: OR6C65 (Homo sapiens) | OR6C68 (Homo sapiens) | OR6C70 (Homo sapiens) | OR6C74 (Homo sapiens) | OR6C75 (Homo sapiens) | OR6C76 (Homo sapiens) | OR6F1 (Homo sapiens) | OR6J1 (Homo sapiens) [2] | OR6K2 (Homo sapiens)

CCC(S)C(C)CO (stereo not given)
inactive: OR6C65 (Homo sapiens) | OR6C68 (Homo sapiens) | OR6C70 (Homo sapiens) | OR6C74 (Homo sapiens) | OR6C75 (Homo sapiens) | OR6C76 (Homo sapiens) | OR6F1 (Homo sapiens) | OR6J1 (Homo sapiens) [1] | OR6K2 (Homo sapiens)

CCC1OC(=O)C(O)=C1C (stereo not given)
inactive: OR6C65 (Homo sapiens) | OR6C68 (Homo sapiens) | OR6C70 (Homo sapiens) | OR6C74 (Homo sapiens) | OR6C75 (Homo sapiens) | OR6C76 (Homo sapiens) | OR6F1 (Homo sapiens) | OR6J1 (Homo sapiens) [2] | OR6K2 (Homo sapiens)

CCC1OC(C)=C(O)C1=O (stereo not given)
inactive: OR6C65 (Homo sapiens) | OR6C68 (Homo sapiens) | OR6C70 (Homo sapiens) | OR6C74 (Homo sapiens) | OR6C75 (Homo sapiens) | OR6C76 (Homo sapiens) | OR6F1 (Homo sapiens) | OR6J1 (Homo sapiens) [2] | OR6K2 (Homo sapiens)

CCCCCC(S)C(C)CO (stereo not given)
inactive: OR6C65 (Homo sapiens) | OR6C68 (Homo sapiens) | OR6C70 (Homo sapiens) | OR6C74 (Homo sapiens) | OR6C75 (Homo sapiens) | OR6C76 (Homo sapiens) | OR6F1 (Homo sapiens) | OR6J1 (Homo sapiens) [1] | OR6K2 (Homo sapiens)

CC1=NC(C)C(C)S1 (stereo not given)
inactive: OR6C65 (Homo sapiens) | OR6C68 (Homo sapiens) | OR6C70 (Homo sapiens) | OR6C74 (Homo sapiens) | OR6C75 (Homo sapiens) | OR6C76 (Homo sapiens) | OR6F1 (Homo sapiens) | OR6J1 (Homo sapiens) [2] | OR6K2 (Homo sapiens)

CC1CCCCCCCCCCCCC(=O)C1 (stereo not given)
inactive: OR6C65 (Homo sapiens) | OR6C68 (Homo sapiens) | OR6C70 (Homo sapiens) | OR6C74 (Homo sapiens) | OR6C75 (Homo sapiens) | OR6C76 (Homo sapiens) | OR6F1 (Homo sapiens) | OR6J1 (Homo sapiens) [1] | OR6K2 (Homo sapiens)

CCCCCCC=CCCC=O
inactive: OR6C65 (Homo sapiens) | OR6C68 (Homo sapiens) | OR6C70 (Homo sapiens) | OR6C74 (Homo sapiens) | OR6C75 (Homo sapiens) | OR6C76 (Homo sapiens) | OR6F1 (Homo sapiens) | OR6J1 (Homo sapiens) [1] | OR6K2 (Homo sapiens)

Cc1cnc(C)c(C)n1
inactive: OR6C65 (Homo sapiens) | OR6C68 (Homo sapiens) | OR6C70 (Homo sapiens) | OR6C74 (Homo sapiens) | OR6C75 (Homo sapiens) | OR6C76 (Homo sapiens) | OR6F1 (Homo sapiens) | OR6J1 (Homo sapiens) [2] | OR6K2 (Homo sapiens)
